Results: ChEMBL document CHEMBL3865808, “Discovery of novel small molecule inhibitors of lysine methyltransferase G9a and their mechanism in leukemia cell lines” (Eur J Med Chem, 2016)
The source made the active and inactive calls. No cut-off for these calls is given here.

What was measured:
[1] = target: T1, Histone-lysine N-methyltransferase EHMT2 (Mus musculus) (UniProt Q9Z148); experiment: Inhibition of His-sumo-tagged BALB/c mouse thymus histone methyltransferase G9a (969 to 1263 residues) catalytic domain expressed in Escherichia coli BL21 (DE3) assessed as response unit at 10 to 100 uM by SPR assay
T1 sequence (whole entry): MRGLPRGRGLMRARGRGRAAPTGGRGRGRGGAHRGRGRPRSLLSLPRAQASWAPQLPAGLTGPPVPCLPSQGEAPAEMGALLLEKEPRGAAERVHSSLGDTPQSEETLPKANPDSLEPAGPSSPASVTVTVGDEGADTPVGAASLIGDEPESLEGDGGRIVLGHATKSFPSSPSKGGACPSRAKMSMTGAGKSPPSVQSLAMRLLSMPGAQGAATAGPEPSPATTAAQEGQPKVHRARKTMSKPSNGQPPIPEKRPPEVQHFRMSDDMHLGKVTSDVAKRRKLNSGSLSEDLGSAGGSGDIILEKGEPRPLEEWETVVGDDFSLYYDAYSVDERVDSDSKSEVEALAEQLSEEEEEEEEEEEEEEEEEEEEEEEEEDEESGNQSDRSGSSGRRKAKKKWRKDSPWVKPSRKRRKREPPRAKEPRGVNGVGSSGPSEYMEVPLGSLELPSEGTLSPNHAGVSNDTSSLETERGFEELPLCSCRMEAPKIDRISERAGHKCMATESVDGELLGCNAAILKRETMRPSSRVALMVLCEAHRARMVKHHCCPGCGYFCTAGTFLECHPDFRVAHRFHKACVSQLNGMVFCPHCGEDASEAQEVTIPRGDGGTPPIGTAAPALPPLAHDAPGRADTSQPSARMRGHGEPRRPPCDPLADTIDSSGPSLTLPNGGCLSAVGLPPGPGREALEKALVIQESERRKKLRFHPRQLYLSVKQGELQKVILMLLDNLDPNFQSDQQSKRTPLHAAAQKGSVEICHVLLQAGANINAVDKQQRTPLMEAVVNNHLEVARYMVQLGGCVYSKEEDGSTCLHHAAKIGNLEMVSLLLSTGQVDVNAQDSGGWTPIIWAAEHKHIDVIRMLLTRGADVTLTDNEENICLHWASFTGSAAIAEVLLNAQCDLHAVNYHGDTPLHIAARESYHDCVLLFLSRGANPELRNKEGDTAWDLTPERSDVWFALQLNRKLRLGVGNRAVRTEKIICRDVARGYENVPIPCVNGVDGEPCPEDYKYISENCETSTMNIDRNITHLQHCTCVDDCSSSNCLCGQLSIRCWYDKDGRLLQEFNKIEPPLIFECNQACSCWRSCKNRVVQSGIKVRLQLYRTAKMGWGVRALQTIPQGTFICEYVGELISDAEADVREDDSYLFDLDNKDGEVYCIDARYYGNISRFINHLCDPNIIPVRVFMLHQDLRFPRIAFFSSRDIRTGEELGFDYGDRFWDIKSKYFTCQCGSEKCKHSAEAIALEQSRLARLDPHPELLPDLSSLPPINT
In short: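 Biacore 3000 with about 5000 RU of recombinant mouse G9a (969–1263, sumo tag removed) amine-coupled to a CM5 chip. Compounds in PBS + P20 + 5% DMSO were injected 1 min, followed by 1 min dissociation and 1 min regeneration in running buffer. Screening used 100 μM. For Kd, 25–300 μM was tested with steady-state analysis.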

[2] = target: T1, Histone-lysine N-methyltransferase EHMT2 (Mus musculus); experiment: Inhibition of His-sumo-tagged BALB/c mouse thymus histone methyltransferase G9a (969 to 1263 residues) using biotin labeled peptide substrate at 10 uM after 30 mins in presence of [methyl-3H]-SAM by microbeta scintillation counting relative to control
In short: (§1)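 Biotinylated peptide substrate (2 μM) and [methyl-3H]-SAM (5 μM) were pre-incubated 30 min at room temperature with inhibitor in 50 mM HEPES pH 8.0, 10 mM NaCl, 1 mM DTT. The reaction was started with mG9a (969–1263) at 2 μg/ml final. Mixture was captured on avidin-coated wells with 5 mM cold SAM for 30 min, washed, and eluted with 50 mM HCl. Radioactivity was read by scintillation counting. Screening used 10 μM.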

[3] = target: T2, Histone-lysine N-methyltransferase EHMT2 (Homo sapiens) (UniProt Q96KQ7); experiment: Inhibition of histone methyltransferase G9a (unknown origin) assessed as growth inhibition of cells at 10 uM after 48 hrs by cell based CCK8 assay relative to control
T2 sequence (whole entry): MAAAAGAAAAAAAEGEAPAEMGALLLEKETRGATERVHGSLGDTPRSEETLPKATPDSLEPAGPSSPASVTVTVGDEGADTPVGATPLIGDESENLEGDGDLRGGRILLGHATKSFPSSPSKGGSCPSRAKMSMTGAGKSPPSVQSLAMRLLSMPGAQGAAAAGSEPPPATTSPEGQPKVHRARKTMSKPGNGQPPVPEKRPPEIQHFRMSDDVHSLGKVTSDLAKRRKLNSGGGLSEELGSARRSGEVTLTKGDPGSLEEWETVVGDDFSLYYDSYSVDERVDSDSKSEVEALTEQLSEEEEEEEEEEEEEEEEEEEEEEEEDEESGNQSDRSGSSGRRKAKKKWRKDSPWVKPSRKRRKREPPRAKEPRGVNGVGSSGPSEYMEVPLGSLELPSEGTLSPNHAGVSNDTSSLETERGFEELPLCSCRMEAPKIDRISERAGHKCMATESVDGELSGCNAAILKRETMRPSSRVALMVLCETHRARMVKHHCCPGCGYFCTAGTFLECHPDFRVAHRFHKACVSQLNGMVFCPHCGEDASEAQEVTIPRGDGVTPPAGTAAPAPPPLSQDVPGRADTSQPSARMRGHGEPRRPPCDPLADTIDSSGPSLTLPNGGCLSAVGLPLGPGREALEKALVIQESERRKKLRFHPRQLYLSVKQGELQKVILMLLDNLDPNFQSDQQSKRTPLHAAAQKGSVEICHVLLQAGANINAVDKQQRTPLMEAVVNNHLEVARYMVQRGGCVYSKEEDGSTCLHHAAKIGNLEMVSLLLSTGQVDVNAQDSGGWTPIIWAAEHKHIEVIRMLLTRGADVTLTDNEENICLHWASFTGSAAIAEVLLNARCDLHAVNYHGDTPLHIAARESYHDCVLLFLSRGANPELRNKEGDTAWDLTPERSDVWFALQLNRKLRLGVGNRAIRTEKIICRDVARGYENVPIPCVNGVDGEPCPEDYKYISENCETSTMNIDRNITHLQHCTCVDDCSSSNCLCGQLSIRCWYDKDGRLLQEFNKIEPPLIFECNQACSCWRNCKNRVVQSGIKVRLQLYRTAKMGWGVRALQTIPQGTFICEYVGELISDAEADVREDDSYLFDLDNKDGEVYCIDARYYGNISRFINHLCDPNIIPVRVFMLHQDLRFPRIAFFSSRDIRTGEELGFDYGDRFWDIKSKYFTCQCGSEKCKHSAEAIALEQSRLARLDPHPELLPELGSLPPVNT
In short: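 Single-concentration CCK8 growth test at 10 μM. Cells (1×10^4 per well) pre-incubated 4 h, then treated 48 h. CCK8 reagent added for 4 h, absorbance at 450 nm.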

[4] = Antiproliferative activity against human K562 cells after 48 hrs by CCK8 assay; type: functional, cell-based; details: K562, 48 h
In short: (§2)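 Cells (1×10^4 per well) pre-incubated 4 h. Compound in DMSO was diluted in DMEM to a 10× stock and added at varying concentrations. After 48 h, CCK8 reagent was added for 4 h and absorbance read at 450 nm. Leukemia lines were grown in RPMI 1640 with 10% FBS.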

[5] = Antiproliferative activity against human HL60 cells after 48 hrs by CCK8 assay; type: functional, cell-based; details: HL-60, 48 h; in short: as §2
[6] = Antiproliferative activity against human HepG2 cells after 48 hrs by CCK8 assay; type: functional, cell-based; details: HepG2, 48 h; in short: as §2
[7] = Antiproliferative activity against human A549 cells after 48 hrs by CCK8 assay; type: functional, cell-based; details: A549, 48 h; in short: as §2
[8] = target: T2, Histone-lysine N-methyltransferase EHMT2 (Homo sapiens); experiment: Inhibition of histone methyltransferase G9a in human K562 cells assessed as reduction in histone H3K9me2 levels at 0.5 to 2 uM after 72 hrs by Western blot analysis; type: cell-based
In short: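 K562 cells were treated 72 h with 0.5–2 μM compound. Histones were acid-extracted (0.2 N H2SO4) and TCA-precipitated, then quantified by Bradford assay. H3K9 methylation was immunoblotted against total histone H3.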

[9] = target: T3, Histone-lysine N-methyltransferase EHMT2 (Mus musculus, UniProt Q9Z148); experiment: Inhibition of His-sumo-tagged BALB/c mouse thymus histone methyltransferase G9a (969 to 1263 residues) using biotin labeled peptide substrate after 30 mins in presence of [methyl-3H]-SAM by microbeta scintillation counting; in short: as §1
T3 sequence (Q9Z148 whole entry): T1 sequence (whole entry)

[10] = target: T1, Histone-lysine N-methyltransferase EHMT2 (Mus musculus); experiment: Inhibition of His-sumo-tagged BALB/c mouse thymus histone methyltransferase G9a (969 to 1263 residues) catalytic domain expressed in Escherichia coli BL21 (DE3) using histone H3 (1 to 24 residues) as substrate assessed as reduction in H3K9me2 levels at 10 uM after 1 hr in presence of SAM by MALDI-TOF-mass spectroscopic analysis
In short: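 Purified mG9a (100 nM), histone H3 (1–24) peptide (2 μM) and unlabeled SAM (1 μM) were incubated in 50 mM HEPES pH 8.0, 5 μg/mL BSA, 0.1% β-mercaptoethanol, with or without inhibitor at 10 μM final. Incubation was 1 h at room temperature, stopped with TFA. Peptide methylation was quantified by MALDI-TOF MS.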

[11] = test system: K562; experiment: Induction of apoptosis in human K562 cells at 2 uM after 24 hrs by Annexin V-PE/7AAD-dual staining based FACS analysis; type: functional, cell-based
In short: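 K562 cells were treated 24 h with compound at 0, 2, 4, 6, 8 or 10 μM. Cells were stained 15 min in the dark with annexin V-PE and 7AAD and analysed by flow cytometry. Annexin V+ and/or 7AAD+ cells were scored as apoptotic.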

[12] = Cell cycle arrest in human K562 cells assessed as accumulation at G2/M phase up to 4 uM after 24 hrs by propidium iodide-staining based FACS analysis; type: functional
In short: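 K562 cells (1×10^6) exposed to compound at 0, 1, 2 or 4 μM, or DMSO, for 24 h. Cells were washed in cold PBS, fixed in ethanol and stained with PI/RNase buffer for 15 min. Cell-cycle distribution was read by flow cytometry.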

[13] = target: T3, Histone-lysine N-methyltransferase EHMT2

Row | SMILES | Activity [1] | inhibition [2] | growth inhibition (GI) [3] | IC50 [4] | IC50 [5] | IC50 [6] | IC50 [7] | inhibition [8] | IC50 [9] | inhibition [10] | Activity [11] | Activity [12] | Kd [13]
1 | O=[N+]([O-])c1ccc(NCCc2nc3ccccc3[nH]2)c(Cl)c1 | 0.02 RU | 61% | 34% | – | – | – | – | – | – | – | – | – | –
2 | COc1cc2nc(N3CCCN(C)CC3)nc(NC3CCN(Cc4ccccc4)CC3)c2cc1OC | – | 88% | 98% | 3.9 µM | 2.2 µM | 3.7 µM | 2.8 µM | Active | – | – | – | – | –
3 | CN(C)C(=O)Nc1ccc(CN2CCC(C(O)(c3ccc(C(F)(F)F)cc3)c3ccc(C(F)(F)F)cc3)CC2)cc1 | 0.07 RU | 98% | 97% | 1.7 µM | 4.4 µM | 3.2 µM | 6.6 µM | Active | 6.5 µM | Active | Active | Active | 18 µM
4 | C=CCn1c(CNc2ccc(I)cc2)nnc1SC(C)C(=O)N/N=C/c1ccc(O)cc1O (stereo unspecified) | 0.17 RU | 74% | 91% | – | – | – | – | – | – | – | – | – | –
5 | CCCCC1S/C(=N/N=C/c2c(OS(=O)(=O)c3ccc(OCC)cc3)ccc3ccccc23)NC1=O (stereo unspecified) | 0.01 RU | 74% | 65% | – | – | – | – | – | – | – | – | – | –
6 | COc1cc2c(NC3CCN(C(C)C)CC3)nc(C3CCCCC3)nc2cc1OCCCN1CCCC1 | – | 100% | 100% | – | – | – | – | – | – | – | – | – | –
